Source: ChEMBL document CHEMBL5058577, “EUbOPEN Chemogenomics Library 2 (Multiplex)” (2022)

Test system: U2OS
Assay: Multiplex assay against U2OS
Format: toxicity, cell-based
Conditions: human
Procedure, shortened: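 Hoechst33342, BioTracker Green Microtubule Cytoskeleton Dye, MitoTracker Red and Annexin V Alexa Fluor 680 were added to live cells at seeding, and imaging on a CQ1 microscope at 37°C and 5% CO2 followed compound addition. Gating by CellPathfinder machine learning separated cells into Hoechst high-intensity objects or normal cells, then normal cells into healthy, pyknosed or fragmented nuclei, then pyknosed cells into mitotic or apoptotic. Per cents of healthy-nucleus cells are reported for the tubulin, mitochondrial-mass and membrane-permeability phenotypes.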

[1] = 12 h, 1 µM, compound concentration 1 uM, replicate 1
[2] = 12 h, 1 µM, compound concentration 1 uM, replicate 2
[3] = 12 h, 10 µM, compound concentration 10 uM, replicate 1
[4] = 12 h, 10 µM, compound concentration 10 uM, replicate 2
[5] = 24 h, 1 µM, compound concentration 1 uM, replicate 1
[6] = 24 h, 1 µM, compound concentration 1 uM, replicate 2
[7] = 24 h, 10 µM, compound concentration 10 uM, replicate 1
[8] = 24 h, 10 µM, compound concentration 10 uM, replicate 2
[9] = 48 h, 1 µM, compound concentration 1 uM, replicate 1
[10] = 48 h, 1 µM, compound concentration 1 uM, replicate 2
[11] = 48 h, 10 µM, compound concentration 10 uM, replicate 1
[12] = 48 h, 10 µM, compound concentration 10 uM, replicate 2

SMILES: CNC[C@H](O)c1ccc(O)c(O)c1 [EPINEPHRINE]
- Population Apoptotic (%) [1]: 88%
- Population Fragmented Nuclei (%) [1]: 35%
- Population Healthy Nuclei (%) [1]: 56%
- Population Hoechst High Intensity Objects (%) [1]: 2%
- Population Membrane Permeable-Phenotype (%) [1]: 5%
- Population Mitochondria Different-Phenotype (%) [1]: 1%
- Population Mitotic Cells (%) [1]: 11%
- Population Normal (%) [1]: 97%
- Population Pyknosed Nuclei (%) [1]: 7%
- Population Tubulin-Different-Phenotype (%) [1]: 2%
- Total Cell Count [1]: 229
- Population Apoptotic (%) [2]: 80%
- Population Fragmented Nuclei (%) [2]: 17%
- Population Healthy Nuclei (%) [2]: 77%
- Population Hoechst High Intensity Objects (%) [2]: 0%
- Population Membrane Permeable-Phenotype (%) [2]: 7%
- Population Mitochondria Different-Phenotype (%) [2]: 2%
- Population Mitotic Cells (%) [2]: 20%
- Population Normal (%) [2]: 100%
- Population Pyknosed Nuclei (%) [2]: 5%
- Population Tubulin-Different-Phenotype (%) [2]: 4%
- Total Cell Count [2]: 92
- Population Apoptotic (%) [3]: 92%
- Population Fragmented Nuclei (%) [3]: 41%
- Population Healthy Nuclei (%) [3]: 45%
- Population Hoechst High Intensity Objects (%) [3]: 6%
- Population Membrane Permeable-Phenotype (%) [3]: 7%
- Population Mitochondria Different-Phenotype (%) [3]: 1%
- Population Mitotic Cells (%) [3]: 8%
- Population Normal (%) [3]: 93%
- Population Pyknosed Nuclei (%) [3]: 13%
- Population Tubulin-Different-Phenotype (%) [3]: 4%
- Total Cell Count [3]: 199
- Population Apoptotic (%) [4]: 86%
- Population Fragmented Nuclei (%) [4]: 33%
- Population Healthy Nuclei (%) [4]: 50%
- Population Hoechst High Intensity Objects (%) [4]: 9%
- Population Membrane Permeable-Phenotype (%) [4]: 6%
- Population Mitochondria Different-Phenotype (%) [4]: 2%
- Population Mitotic Cells (%) [4]: 13%
- Population Normal (%) [4]: 90%
- Population Pyknosed Nuclei (%) [4]: 15%
- Population Tubulin-Different-Phenotype (%) [4]: 6%
- Total Cell Count [4]: 105
- Population Apoptotic (%) [5]: 84%
- Population Fragmented Nuclei (%) [5]: 28%
- Population Healthy Nuclei (%) [5]: 64%
- Population Hoechst High Intensity Objects (%) [5]: 2%
- Population Membrane Permeable-Phenotype (%) [5]: 6%
- Population Mitochondria Different-Phenotype (%) [5]: 1%
- Population Mitotic Cells (%) [5]: 15%
- Population Normal (%) [5]: 97%
- Population Pyknosed Nuclei (%) [5]: 7%
- Population Tubulin-Different-Phenotype (%) [5]: 2%
- Total Cell Count [5]: 278
- Population Apoptotic (%) [6]: 75%
- Population Fragmented Nuclei (%) [6]: 19%
- Population Healthy Nuclei (%) [6]: 68%
- Population Membrane Permeable-Phenotype (%) [6]: 7%
- Population Mitochondria Different-Phenotype (%) [6]: 5%
- Population Mitotic Cells (%) [6]: 25%
- Population Pyknosed Nuclei (%) [6]: 11%
- Population Tubulin-Different-Phenotype (%) [6]: 1%
- Total Cell Count [6]: 105
- Population Apoptotic (%) [7]: 94%
- Population Fragmented Nuclei (%) [7]: 39%
- Population Healthy Nuclei (%) [7]: 50%
- Population Hoechst High Intensity Objects (%) [7]: 9%
- Population Membrane Permeable-Phenotype (%) [7]: 11%
- Population Mitochondria Different-Phenotype (%) [7]: 5%
- Population Mitotic Cells (%) [7]: 5%
- Population Normal (%) [7]: 90%
- Population Pyknosed Nuclei (%) [7]: 10%
- Population Tubulin-Different-Phenotype (%) [7]: 6%
- Total Cell Count [7]: 195
- Population Apoptotic (%) [8]: 100%
- Population Fragmented Nuclei (%) [8]: 31%
- Population Healthy Nuclei (%) [8]: 45%
- Population Hoechst High Intensity Objects (%) [8]: 11%
- Population Membrane Permeable-Phenotype (%) [8]: 2%
- Population Mitochondria Different-Phenotype (%) [8]: 0%
- Population Mitotic Cells (%) [8]: 0%
- Population Normal (%) [8]: 88%
- Population Pyknosed Nuclei (%) [8]: 22%
- Population Tubulin-Different-Phenotype (%) [8]: 2%
- Total Cell Count [8]: 96
- Population Apoptotic (%) [9]: 87%
- Population Fragmented Nuclei (%) [9]: 24%
- Population Healthy Nuclei (%) [9]: 66%
- Population Hoechst High Intensity Objects (%) [9]: 0%
- Population Membrane Permeable-Phenotype (%) [9]: 9%
- Population Mitochondria Different-Phenotype (%) [9]: 5%
- Population Mitotic Cells (%) [9]: 12%
- Population Normal (%) [9]: 99%
- Population Pyknosed Nuclei (%) [9]: 9%
- Population Tubulin-Different-Phenotype (%) [9]: 4%
- Total Cell Count [9]: 333
- Population Apoptotic (%) [10]: 92%
- Population Fragmented Nuclei (%) [10]: 18%
- Population Healthy Nuclei (%) [10]: 72%
- Population Membrane Permeable-Phenotype (%) [10]: 4%
- Population Mitochondria Different-Phenotype (%) [10]: 3%
- Population Mitotic Cells (%) [10]: 7%
- Population Tubulin-Different-Phenotype (%) [10]: 2%
- Total Cell Count [10]: 150
- Population Apoptotic (%) [11]: 92%
- Population Fragmented Nuclei (%) [11]: 41%
- Population Healthy Nuclei (%) [11]: 44%
- Population Hoechst High Intensity Objects (%) [11]: 10%
- Population Membrane Permeable-Phenotype (%) [11]: 15%
- Population Mitochondria Different-Phenotype (%) [11]: 8%
- Population Mitotic Cells (%) [11]: 7%
- Population Normal (%) [11]: 89%
- Population Pyknosed Nuclei (%) [11]: 14%
- Population Tubulin-Different-Phenotype (%) [11]: 10%
- Total Cell Count [11]: 215
- Population Apoptotic (%) [12]: 94%
- Population Fragmented Nuclei (%) [12]: 36%
- Population Healthy Nuclei (%) [12]: 40%
- Population Hoechst High Intensity Objects (%) [12]: 17%
- Population Membrane Permeable-Phenotype (%) [12]: 24%
- Population Mitochondria Different-Phenotype (%) [12]: 13%
- Population Mitotic Cells (%) [12]: 5%
- Population Normal (%) [12]: 82%
- Population Pyknosed Nuclei (%) [12]: 23%
- Population Tubulin-Different-Phenotype (%) [12]: 13%
- Total Cell Count [12]: 87

SMILES: O=C(NCCO)c1cccc(-c2cc(Nc3ccc(OC(F)(F)F)cc3)ncn2)c1
- Population Apoptotic (%) [1]: 64%
- Population Fragmented Nuclei (%) [1]: 13%
- Population Healthy Nuclei (%) [1]: 72%
- Population Hoechst High Intensity Objects (%) [1]: 1%
- Population Membrane Permeable-Phenotype (%) [1]: 3%
- Population Mitochondria Different-Phenotype (%) [1]: 3%
- Population Mitotic Cells (%) [1]: 35%
- Population Normal (%) [1]: 98%
- Population Pyknosed Nuclei (%) [1]: 13%
- Population Tubulin-Different-Phenotype (%) [1]: 1%
- Total Cell Count [1]: 213
- Population Apoptotic (%) [2]: 84%
- Population Fragmented Nuclei (%) [2]: 15%
- Population Healthy Nuclei (%) [2]: 73%
- Population Membrane Permeable-Phenotype (%) [2]: 4%
- Population Mitotic Cells (%) [2]: 15%
- Population Pyknosed Nuclei (%) [2]: 10%
- Population Tubulin-Different-Phenotype (%) [2]: 4%
- Total Cell Count [2]: 128
- Population Apoptotic (%) [3]: 84%
- Population Fragmented Nuclei (%) [3]: 21%
- Population Healthy Nuclei (%) [3]: 66%
- Population Hoechst High Intensity Objects (%) [3]: 4%
- Population Membrane Permeable-Phenotype (%) [3]: 9%
- Population Mitochondria Different-Phenotype (%) [3]: 7%
- Population Mitotic Cells (%) [3]: 15%
- Population Normal (%) [3]: 95%
- Population Pyknosed Nuclei (%) [3]: 12%
- Population Tubulin-Different-Phenotype (%) [3]: 6%
- Total Cell Count [3]: 274
- Population Apoptotic (%) [4]: 100%
- Population Fragmented Nuclei (%) [4]: 20%
- Population Healthy Nuclei (%) [4]: 68%
- Population Hoechst High Intensity Objects (%) [4]: 2%
- Population Mitochondria Different-Phenotype (%) [4]: 15%
- Population Mitotic Cells (%) [4]: 0%
- Population Normal (%) [4]: 97%
- Population Tubulin-Different-Phenotype (%) [4]: 3%
- Total Cell Count [4]: 77
- Population Apoptotic (%) [5]: 70%
- Population Fragmented Nuclei (%) [5]: 16%
- Population Healthy Nuclei (%) [5]: 73%
- Population Hoechst High Intensity Objects (%) [5]: 1%
- Population Membrane Permeable-Phenotype (%) [5]: 3%
- Population Mitochondria Different-Phenotype (%) [5]: 3%
- Population Mitotic Cells (%) [5]: 29%
- Population Normal (%) [5]: 98%
- Population Pyknosed Nuclei (%) [5]: 9%
- Population Tubulin-Different-Phenotype (%) [5]: 2%
- Total Cell Count [5]: 256
- Population Apoptotic (%) [6]: 86%
- Population Fragmented Nuclei (%) [6]: 20%
- Population Healthy Nuclei (%) [6]: 69%
- Population Membrane Permeable-Phenotype (%) [6]: 7%
- Population Mitochondria Different-Phenotype (%) [6]: 5%
- Population Mitotic Cells (%) [6]: 13%
- Population Tubulin-Different-Phenotype (%) [6]: 4%
- Total Cell Count [6]: 156
- Population Apoptotic (%) [7]: 82%
- Population Fragmented Nuclei (%) [7]: 22%
- Population Healthy Nuclei (%) [7]: 64%
- Population Hoechst High Intensity Objects (%) [7]: 4%
- Population Membrane Permeable-Phenotype (%) [7]: 6%
- Population Mitochondria Different-Phenotype (%) [7]: 3%
- Population Mitotic Cells (%) [7]: 17%
- Population Normal (%) [7]: 95%
- Population Pyknosed Nuclei (%) [7]: 12%
- Population Tubulin-Different-Phenotype (%) [7]: 1%
- Total Cell Count [7]: 344
- Population Apoptotic (%) [8]: 100%
- Population Fragmented Nuclei (%) [8]: 15%
- Population Healthy Nuclei (%) [8]: 78%
- Population Hoechst High Intensity Objects (%) [8]: 1%
- Population Membrane Permeable-Phenotype (%) [8]: 12%
- Population Mitochondria Different-Phenotype (%) [8]: 13%
- Population Mitotic Cells (%) [8]: 0%
- Population Normal (%) [8]: 98%
- Population Pyknosed Nuclei (%) [8]: 5%
- Population Tubulin-Different-Phenotype (%) [8]: 4%
- Total Cell Count [8]: 96
- Population Apoptotic (%) [9]: 88%
- Population Fragmented Nuclei (%) [9]: 15%
- Population Healthy Nuclei (%) [9]: 75%
- Population Hoechst High Intensity Objects (%) [9]: 2%
- Population Membrane Permeable-Phenotype (%) [9]: 6%
- Population Mitochondria Different-Phenotype (%) [9]: 3%
- Population Mitotic Cells (%) [9]: 11%
- Population Normal (%) [9]: 97%
- Population Pyknosed Nuclei (%) [9]: 8%
- Population Tubulin-Different-Phenotype (%) [9]: 4%
- Total Cell Count [9]: 417
- Population Apoptotic (%) [10]: 96%
- Population Fragmented Nuclei (%) [10]: 20%
- Population Healthy Nuclei (%) [10]: 65%
- Population Membrane Permeable-Phenotype (%) [10]: 9%
- Population Mitochondria Different-Phenotype (%) [10]: 4%
- Population Mitotic Cells (%) [10]: 3%
- Population Pyknosed Nuclei (%) [10]: 14%
- Population Tubulin-Different-Phenotype (%) [10]: 6%
- Total Cell Count [10]: 206
- Population Apoptotic (%) [11]: 92%
- Population Fragmented Nuclei (%) [11]: 18%
- Population Healthy Nuclei (%) [11]: 72%
- Population Hoechst High Intensity Objects (%) [11]: 3%
- Population Membrane Permeable-Phenotype (%) [11]: 8%
- Population Mitochondria Different-Phenotype (%) [11]: 3%
- Population Mitotic Cells (%) [11]: 7%
- Population Normal (%) [11]: 96%
- Population Pyknosed Nuclei (%) [11]: 9%
- Population Tubulin-Different-Phenotype (%) [11]: 6%
- Total Cell Count [11]: 473
- Population Apoptotic (%) [12]: 91%
- Population Fragmented Nuclei (%) [12]: 26%
- Population Healthy Nuclei (%) [12]: 64%
- Population Hoechst High Intensity Objects (%) [12]: 2%
- Population Membrane Permeable-Phenotype (%) [12]: 5%
- Population Mitochondria Different-Phenotype (%) [12]: 7%
- Population Mitotic Cells (%) [12]: 8%
- Population Normal (%) [12]: 97%
- Population Pyknosed Nuclei (%) [12]: 8%
- Population Tubulin-Different-Phenotype (%) [12]: 1%
- Total Cell Count [12]: 143
